# Laboratory results as given in ChEMBL document CHEMBL4425122, “Discovery of 1-(1H-Pyrazolo[4,3-c]pyridin-6-yl)urea Inhibitors of Extracellular Signal-Regulated Kinase (ERK) for the Treatment of Cancers” (J Med Chem, 2016).
# The source made the active and inactive calls. No cut-off for these calls is given here.
# What was measured:
# Homo sapiens [1] = species: Homo sapiens; assay: Selectivity ratio, ratio of IC50 for recombinant human GST-tagged ERK2 expressed in Escherichia coli to IC50 for MEK2 (unknown origin)
# Method in brief: (§1)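 Part of a counter-screen panel of 101 kinases. Fold selectivity is each kinase's IC50 relative to the IC50 from the Invitrogen ERK2 assay.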
# [2] = Volume of distribution at steady state in rat at 0.5 mg/kg, iv; format: ADME, organism-based; conditions: in vivo, read-out: Vdss
# Method in brief: (§2)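 Rats dosed IV at 0.5 mg/kg as solution in PEG400:H2O (60:40 v/v).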
# [3] = Inhibition of ERK in human A375SM cells harboring BRAF V600E mutant assessed as inhibition of RSK phosphorylation measured after 4 hrs by mesoscale electrochemiluminescent sandwich assay; format: cell-based; conditions: A375-SM
# Method in brief: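 A375SM (BRAF V600E melanoma) cells, 10,000 per well, treated 4 h; lysed 20 min at 4 °C in Tris/NaCl/EGTA/EDTA/Triton/NaF buffer with protease and phosphatase inhibitors. Lysate captured with biotin anti-RSK1 on streptavidin MSD plate, detected with SULFO-TAG anti-pRSK (pThr359/Ser363) overnight at 4 °C; electrochemiluminescence read. IC50 from 11-point titration.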
# A375-SM [4] = assay: Antitumor activity against human A375SM cells xenografted in mouse assessed as tumor regression at 50 mg/kg, po administered bid for 20 days measured after final dosage relative to vehicle treated control; format: functional
# Method in brief: (§3)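 Mice bearing A375SM xenografts dosed orally in PEG300:H2O (50:50 v/v) at 25 or 50 mg/kg BID or 100 mg/kg QD for 20 days, vehicle arm for comparison; tumor volume followed versus vehicle. Plasma exposure (AUC, Cmax, Tmax) measured on day 20.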
# [5] = target: Mitogen-activated protein kinase 1 (Homo sapiens, UniProt P28482); assay: Inhibition of human ERK2 preincubated for 15 mins followed by addition of IMAP peptide substrate and ATP measured after 60 mins by IMAP-FP assay
# Method in brief: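 Final: 0.5 nM hERK2, 900 nM unlabeled + 80 nM labeled peptide, 30 µM ATP; 60 min, quenched with IMAP beads in binding buffer with 24 mM NaCl, read by fluorescence polarization after 60 min.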
# [6] = Tmax in mouse xenografted with human A375SM cells at 50 mg/kg, po bid; format: ADME, organism-based; conditions: in vivo; method in brief: as §3
# [7] = Plasma concentration in mouse xenografted with human A375SM cells at 100 mg/kg, po administered qd for 20 days measured after 24 hrs of final dose; format: ADME, organism-based
# Method in brief: (§4)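 A375SM xenograft mice given 100 mg/kg QD orally in PEG300:H2O (50:50 v/v) for 20 days; after final dose on day 20, blood taken at several time points from this arm and vehicle arm for compound exposure and pRSK and pERK levels.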
# [8] = Protein binding in rat plasma; format: ADME, cell-free; conditions: read-out: PPB (converted)
# [9] = Plasma clearance in rat at 0.5 mg/kg, iv; format: ADME, organism-based; method in brief: as §2
# [10] = Tmax in mouse xenografted with human A375SM cells at 100 mg/kg, po qd; format: ADME, organism-based; conditions: in vivo; method in brief: as §3
# [11] = Plasma concentration in mouse xenografted with human A375SM cells at 100 mg/kg, po administered qd for 20 days measured after 8 hrs of final dose; format: ADME, organism-based; method in brief: as §4
# Homo sapiens [12] = species: Homo sapiens; assay: Selectivity ratio, ratio of IC50 for recombinant human GST-tagged ERK2 expressed in Escherichia coli to IC50 for FLT4 (unknown origin); method in brief: as §1
# [13] = Plasma concentration in mouse xenografted with human A375SM cells at 100 mg/kg, po administered qd for 20 days measured after 6 hrs of final dose; format: ADME, organism-based; method in brief: as §4
# A375-SM [14] = assay: Antitumor activity against human A375SM cells xenografted in mouse assessed as tumor regression compound administered orally for 20 days measured after final dosage relative to vehicle treated control; format: functional
# [15] = Inhibition of ERK (unknown origin) assessed as inhibition of RSK phosphorylation; set-up: species or system Homo sapiens
# [16] = Tmax in mouse xenografted with human A375SM cells at 25 mg/kg, po bid; format: ADME, organism-based; conditions: in vivo; method in brief: as §3
# Mus musculus [17] = assay: In vivo inhibition of MEK in mouse xenografted with human A375SM cells assessed as inhibition ERK phosphorylation at 100 mg/kg, po administered qd for 20 days measured after 2 to 24 hrs post final dosage; format: functional, organism-based; method in brief: as §4
# [18] = AUC in mouse xenografted with human A375SM cells at 50 mg/kg, po bid measured on day 20; format: ADME, organism-based; conditions: in vivo; method in brief: as §3
# Homo sapiens [19] = species: Homo sapiens; assay: Selectivity ratio, ratio of IC50 for recombinant human GST-tagged ERK2 expressed in Escherichia coli to IC50 for ERK1 (unknown origin); method in brief: as §1
# [20] = Plasma concentration in mouse xenografted with human A375SM cells at 100 mg/kg, po administered qd for 20 days measured after 12 hrs of final dose; format: ADME, organism-based; method in brief: as §4
# Homo sapiens [21] = species: Homo sapiens; assay: Selectivity ratio, ratio of IC50 for recombinant human GST-tagged ERK2 expressed in Escherichia coli to IC50 for MELK (unknown origin); method in brief: as §1
# [22] = Half life in rat at 0.5 mg/kg, iv; format: ADME, organism-based; conditions: in vivo; method in brief: as §2
# [23] = target: Dual specificity mitogen-activated protein kinase kinase; MEK1/2 (Homo sapiens, UniProt P36507+Q02750); assay: Inhibition of MEK in human A375 cells assessed as inhibition of ERK phosphorylation; format: cell-based
# [24] = Solubility in human FaSSIF at pH 6.5; format: physicochemical
# Method in brief: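 Solubility measured in human fasted-state simulated intestinal fluid at pH 6.5.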
# [25] = AUC in mouse xenografted with human A375SM cells at 25 mg/kg, po bid measured on day 20; format: ADME, organism-based; conditions: in vivo; method in brief: as §3
# [26] = Oral bioavailability in rat at 1 mg/kg; format: ADME, organism-based; conditions: in vivo
# Method in brief: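 Rats dosed PO at 1 mg/kg as solution in PEG400:H2O (60:40 v/v).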
# [27] = Plasma concentration in mouse xenografted with human A375SM cells at 100 mg/kg, po administered qd for 20 days measured after 2 hrs of final dose; format: ADME, organism-based; method in brief: as §4
# A375-SM [28] = assay: Antiproliferative activity against human A375SM cells harboring BRAF V600E mutant measured after 96 hrs by Cell Titer-Glo assay; format: functional, cell-based
# Method in brief: (§5)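 Cells in DMEM/10 mM HEPES/10% FBS added after compound, incubated 96 h at 37 °C, 5% CO2; equilibrated 15 min at room temperature, viability by CellTiter-Glo luminescence. IC50 from 10-point, 3-fold titration curves.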
# Homo sapiens [29] = species: Homo sapiens; assay: Selectivity ratio, ratio of IC50 for recombinant human GST-tagged ERK2 expressed in Escherichia coli to IC50 for BRAF (unknown origin)
# Method in brief: (§6)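 Kinase counter-screen using a coupled format: the kinase's effect was read as activity of downstream ERK. Fold selectivity is the kinase IC50 relative to the IC50 from the Invitrogen ERK2 assay.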
# Mus musculus [30] = assay: In vivo inhibition of ERK in mouse xenografted with human A375SM cells assessed as inhibition RSK phosphorylation at 100 mg/kg, po administered qd for 20 days measured after 2 to 24 hrs post final dosage; format: functional, organism-based; method in brief: as §4
# [31] = Dose normalized AUC in rat at 0.5 mg/kg, iv; format: ADME, organism-based; conditions: in vivo
# A375-SM [32] = assay: Antitumor activity against human A375SM cells xenografted in mouse assessed as tumor regression at 100 mg/kg, po administered qd for 20 days measured after final dosage relative to vehicle treated control; format: functional; method in brief: as §3
# CHL-1 = assay: Antiproliferative activity against human CHL-1 cells measured after 96 hrs by Cell Titer-Glo assay; format: functional, cell-based; conditions: CHL-1, 96 h; method in brief: as §5
# [33] = Cmax in mouse xenografted with human A375SM cells at 50 mg/kg, po bid measured on day 20; format: ADME, organism-based; set-up: dose 50 mg/kg, route oral; conditions: in vivo; method in brief: as §3
# [34] = AUC in mouse xenografted with human A375SM cells at 100 mg/kg, po qd measured on day 20; format: ADME, organism-based; conditions: in vivo; method in brief: as §3
# Cytochrome P450 3A4 = Cytochrome P450 3A4 (Homo sapiens, UniProt P08684); assay: Inhibition of CYP3A4 (unknown origin); format: ADME
# [35] = target: Voltage-gated inwardly rectifying potassium channel KCNH2 (Homo sapiens, UniProt Q12809); assay: Inhibition of human ERG
# Homo sapiens [36] = species: Homo sapiens; assay: Selectivity ratio, ratio of IC50 for recombinant human GST-tagged ERK2 expressed in Escherichia coli to IC50 for PDGFRalpha V561D mutant (unknown origin); method in brief: as §1
# A375-SM [37] = assay: Antitumor activity against human A375SM cells xenografted in mouse assessed as tumor growth inhibition at 25 mg/kg, po administered bid for 20 days measured after final dosage relative to vehicle treated control; format: functional; conditions: 480 h, read-out: TGI; method in brief: as §3
# [38] = Cmax in mouse xenografted with human A375SM cells at 100 mg/kg, po qd measured on day 20; format: ADME, organism-based; set-up: dose 100 mg/kg, route oral; conditions: in vivo; method in brief: as §3
# Homo sapiens [39] = species: Homo sapiens; assay: Selectivity ratio, ratio of IC50 for recombinant human GST-tagged ERK2 expressed in Escherichia coli to IC50 for PDGFRalpha D842V mutant (unknown origin); method in brief: as §1
# [40] = Cmax in mouse xenografted with human A375SM cells at 25 mg/kg, po bid measured on day 20; format: ADME, organism-based; set-up: dose 25 mg/kg, route oral; conditions: in vivo; method in brief: as §3
# Homo sapiens [41] = species: Homo sapiens; assay: Selectivity ratio, ratio of IC50 for recombinant human GST-tagged ERK2 expressed in Escherichia coli to IC50 for MEK1 (unknown origin); method in brief: as §6
# Chain of Cytochrome P450 3A4 (P08684 whole entry): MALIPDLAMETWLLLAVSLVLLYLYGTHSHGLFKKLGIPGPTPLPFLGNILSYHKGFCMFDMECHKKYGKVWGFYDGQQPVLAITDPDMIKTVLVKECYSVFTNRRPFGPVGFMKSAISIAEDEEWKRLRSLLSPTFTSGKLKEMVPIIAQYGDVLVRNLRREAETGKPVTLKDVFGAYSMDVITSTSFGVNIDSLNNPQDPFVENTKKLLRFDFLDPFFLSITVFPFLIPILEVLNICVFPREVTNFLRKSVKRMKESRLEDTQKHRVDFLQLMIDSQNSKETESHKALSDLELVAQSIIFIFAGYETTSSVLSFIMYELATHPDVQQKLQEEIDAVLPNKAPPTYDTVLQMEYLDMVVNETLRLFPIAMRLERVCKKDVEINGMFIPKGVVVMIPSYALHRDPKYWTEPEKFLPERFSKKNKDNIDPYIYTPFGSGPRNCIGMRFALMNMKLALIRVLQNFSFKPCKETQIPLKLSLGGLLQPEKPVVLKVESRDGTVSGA
# Chain of Voltage-gated inwardly rectifying potassium channel KCNH2 (Q12809 whole entry): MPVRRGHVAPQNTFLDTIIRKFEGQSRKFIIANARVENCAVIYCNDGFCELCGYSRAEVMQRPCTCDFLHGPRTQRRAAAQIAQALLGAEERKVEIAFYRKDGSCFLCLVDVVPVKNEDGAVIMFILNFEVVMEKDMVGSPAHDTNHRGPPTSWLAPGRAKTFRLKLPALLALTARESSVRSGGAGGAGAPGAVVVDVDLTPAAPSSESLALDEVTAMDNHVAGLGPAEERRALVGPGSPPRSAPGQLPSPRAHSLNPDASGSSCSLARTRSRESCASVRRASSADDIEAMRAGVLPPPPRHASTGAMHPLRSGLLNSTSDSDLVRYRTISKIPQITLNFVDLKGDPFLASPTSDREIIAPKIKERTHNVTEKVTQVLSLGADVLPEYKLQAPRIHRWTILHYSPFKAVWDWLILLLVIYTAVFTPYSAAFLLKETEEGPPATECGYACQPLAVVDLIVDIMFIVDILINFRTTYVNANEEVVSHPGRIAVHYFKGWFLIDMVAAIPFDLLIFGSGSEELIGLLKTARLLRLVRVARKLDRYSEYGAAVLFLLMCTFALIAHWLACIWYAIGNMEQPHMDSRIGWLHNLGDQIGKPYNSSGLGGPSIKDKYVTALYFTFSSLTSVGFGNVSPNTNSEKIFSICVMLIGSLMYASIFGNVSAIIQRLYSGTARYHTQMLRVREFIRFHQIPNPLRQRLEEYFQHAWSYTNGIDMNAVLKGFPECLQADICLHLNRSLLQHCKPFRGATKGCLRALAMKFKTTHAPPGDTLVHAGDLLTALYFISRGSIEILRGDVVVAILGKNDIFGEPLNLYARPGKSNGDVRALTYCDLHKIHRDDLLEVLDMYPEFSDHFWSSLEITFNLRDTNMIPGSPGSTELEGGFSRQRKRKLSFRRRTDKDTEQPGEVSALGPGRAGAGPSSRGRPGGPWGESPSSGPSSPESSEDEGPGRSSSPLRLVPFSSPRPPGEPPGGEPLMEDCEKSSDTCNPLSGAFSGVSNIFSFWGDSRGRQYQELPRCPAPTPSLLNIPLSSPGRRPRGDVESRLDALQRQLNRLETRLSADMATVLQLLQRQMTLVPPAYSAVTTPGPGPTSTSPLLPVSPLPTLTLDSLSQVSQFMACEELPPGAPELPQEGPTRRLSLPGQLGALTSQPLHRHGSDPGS
# Chain of Mitogen-activated protein kinase 1 (P28482 whole entry): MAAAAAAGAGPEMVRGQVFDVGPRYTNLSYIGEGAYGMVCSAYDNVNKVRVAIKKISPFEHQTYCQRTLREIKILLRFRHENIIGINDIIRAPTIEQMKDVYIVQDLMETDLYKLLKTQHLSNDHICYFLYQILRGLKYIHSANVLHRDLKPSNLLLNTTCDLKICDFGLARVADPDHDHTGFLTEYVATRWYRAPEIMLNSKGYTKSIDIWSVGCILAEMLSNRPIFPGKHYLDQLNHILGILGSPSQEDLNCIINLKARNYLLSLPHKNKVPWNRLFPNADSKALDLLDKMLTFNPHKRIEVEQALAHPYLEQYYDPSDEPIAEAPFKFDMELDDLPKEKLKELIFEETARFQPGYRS
smiles,measurement,setting,value
Cc1cc(-c2n[nH]c3cc(NC(=O)N[C@H](C)c4ccccc4)ncc23)ccn1,Ratio IC50,Homo sapiens [1],< 100
same,Vd,[2],1.7 L/kg
same,IC50,[3],70 nM
same,Activity,A375-SM [4],47%
same,IC50,[5],0.2 nM
same,Tmax,[6],11 h
same,concentration at 24 h,[7],0.1 µM
same,fraction unbound,[8],0.012
same,clearance,[9],35 mL/min/kg
same,Tmax,[10],4 h
same,concentration at 8 h,[11],6.7 µM
same,Ratio IC50,Homo sapiens [12],< 100
same,concentration at 6 h,[13],5.2 µM
same,Activity,A375-SM [14],Dose-dependent effect
same,IC50,[15],77 nM
same,Tmax,[16],11 h
same,inhibition,Mus musculus [17],inactive
same,AUC,[18],240 µM·h
same,Ratio IC50,Homo sapiens [19],< 100
same,concentration at 12 h,[20],1.6 µM
same,Ratio IC50,Homo sapiens [21],< 100
same,half-life,[22],0.7 h
same,IC50,[23],> 10000 nM
same,solubility,[24],18 µM
same,AUC,[25],95 µM·h
same,bioavailability,[26],12%
same,concentration at 2 h,[27],20 µM
same,IC50,A375-SM [28],43 nM
same,Ratio IC50,Homo sapiens [29],< 100
same,inhibition,Mus musculus [30],Active
same,AUC/dose,[31],1.3 µM·h/mg/kg
same,Activity,A375-SM [32],42%
same,IC50,CHL-1,1300 nM
same,Cmax,[33],23 µM
same,AUC,[34],320 µM·h
same,IC50,Cytochrome P450 3A4,3900 nM
same,IC50,[35],> 20000 nM
same,Ratio IC50,Homo sapiens [36],< 100
same,inhibition in vivo at 25 mg/kg,A375-SM [37],82%
same,Cmax,[38],27 µM
same,Ratio IC50,Homo sapiens [39],< 100
same,Cmax,[40],12 µM
same,Ratio IC50,Homo sapiens [41],< 100
